Source: PubChem BioAssay (several laboratories)
Rows were chosen to be rich in hits. Some 3.1% of all compounds tested hit in one or more screens of this group.
PP5 primary: inhibitors of human protein phosphatase 5 (PP5); actives 0.18% (n = 320,000); P53041; inhibition, % at 6.7 µM; purified PP5c, OMFP substrate fluorescence;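 active = inhibition above the campaign's mean inhibition across all tested compounds plus 3 SD, cut at about 9.5% in these data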
HCV core dimer: blocks dimerization of HCV core protein. TR-FRET GST/Flag-core106 dimerization, 1536-well. actives 0.33% (n = 300,000). inhibition, % at 5 µM;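 active = inhibition above the mean of all tested compounds plus 3 SD, set per screening campaign, cut at about 45% in these data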
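Material: Tagged HCV core106 pair (GST and Flag) | Amount: GST-core106 13.5 nM, Flag-core106 17 nM | Medium: KF-containing HEPES buffer, pH 7.45, DTT, CHAPS, BSA | Reagent: Eu donor and XL665 acceptor anti-tag antibodies | Schedule: 4 h at 22.5 °C | Technique: Time-resolved FRET, ex 340 nm, em 617 and 671 nm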
Fh CTSL1 inh: counter-screen for PFM18AAP inhibitors: inhibitors of F. hepatica cathepsin L1; recombinant F. hepatica cathepsin L1, Z-Leu-Arg-MCA fluorescence; inhibition, % at 5.96 µM; actives 0.49% (n = 300,000); AID 1906;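 active = inhibition above the mean of all tested compounds plus 3 SD, set per screening campaign, cut at about 17% in these data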
NadD block: NadD (S. aureus) enzyme inhibition; actives 0.78% (n = 360,000); purified NadD enzyme, colorimetric absorbance read-out; AID 602399; inhibition, % at 20 µM; in the data active = inhibition above about 26%
Myeloid diff 2: promotes myeloid progenitor differentiation. ER-HoxA9 myeloid progenitors, lysozyme-GFP differentiation, flow cytometry. calls only at 10 µM. actives 1% (n = 360,000);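 active = normalized GFP-positive differentiation at or above the plate's own cutoff, the solvent-only control mean plus 3 SD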;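 note: cells exposed to compound for four days before flow analysis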
PP1 counter: blocks human PP1-alpha phosphatase, a PP5 counter-screen. P62136. purified PP1alpha, OMFP fluorescence. inhibition, % at 6.7 µM. actives 0.9% (n = 320,000). AID 2235;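 active = inhibition above the mean inhibition of all tested compounds plus 3 SD, computed separately for each screening campaign, cut at about 15% in these data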
Target sequence (P62136 whole entry, looked up): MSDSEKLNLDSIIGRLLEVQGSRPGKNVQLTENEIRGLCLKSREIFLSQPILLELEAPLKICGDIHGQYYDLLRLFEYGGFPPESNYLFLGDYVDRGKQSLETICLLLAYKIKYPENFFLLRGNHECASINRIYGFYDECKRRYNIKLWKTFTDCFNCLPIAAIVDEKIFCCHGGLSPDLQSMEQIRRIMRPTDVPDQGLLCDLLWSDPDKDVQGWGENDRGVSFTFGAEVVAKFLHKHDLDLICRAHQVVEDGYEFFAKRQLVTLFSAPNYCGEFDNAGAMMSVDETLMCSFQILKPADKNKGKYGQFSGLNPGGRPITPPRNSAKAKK
NadD inh conf: confirmation of Staphylococcus aureus NadD inhibitors. shares compounds with NadD block. purified S. aureus NadD, colorimetric enzyme assay. inhibition, % at 20 µM. actives 13% (n = 2,000). AID 624309; in the data active = inhibition mostly above about 42%, no sharp cut-off; inactive = mostly below about 42%
Hits are given with their value; . = inactive; / = no result given; + = active, no number.

SMILES	PP5 primary	HCV core dimer	Fh CTSL1 inh	NadD block	Myeloid diff 2	PP1 counter	NadD inh conf
COc1ccccc1CNC(=O)COC(=O)COc1ccccc1F	.	/	/	.	.	.	/
CC(C)OC(=O)NCCOC(=O)Nc1cccc(Cl)c1	.	.	.	.	.	.	/
COc1ccc(N2CC(C(=O)N[C@@H](CC(C)C)C(=O)NC3CCCCC3)CC2=O)cc1 (stereo partly drawn)	.	.	.	.	.	.	/
COc1ccc(/C=N/NC(=O)c2nn(-c3ccc(Cl)cc3)c(=O)c3c(N)scc23)cc1	.	.	.	55	.	17	.
N#CC1=C2SCN(c3ccccc3)CN2C(=O)CC1c1cccs1 (stereo not drawn)	.	.	.	44	.	.	.
C/C(=C/CCC(C)[C@H]1CC[C@@]2(C)C3=C(CC[C@]12C)[C@@]1(C)CCC(=O)C(C)(C)[C@@H]1CC3)C(=O)O (stereo partly drawn)	.	.	.	45	.	.	.
CCn1cc(C(=O)N2CCN(c3cccc(C)c3C)CC2)c(=O)c2ccc(C)nc21	.	.	.	.	.	.	/
CC(=O)CC1c2cc(F)ccc2C=C(c2ccsc2)N1c1ccc(C#Cc2cncn2C)cc1 (stereo not drawn)	/	/	/	42	.	/	.
CC(C)c1ccc(NC(=O)COc2ccc(S(=O)(=O)N3CCOCC3)cc2)cc1	.	.	.	46	.	.	.
N#C/C(=C\c1coc2ccc(O)cc2c1=O)C(=O)Nc1nc2ccccc2s1	.	.	.	30	.	.	.
Cc1ccc(-c2csc(/C=C3\SC(C)C(=O)N3CC(=O)Nc3ccccc3F)n2)cc1 (stereo not drawn)	.	.	.	32	.	.	.
COc1ccc(N2Cc3ccccc3C2=O)cc1	.	.	.	.	.	.	/
Cc1ccccc1C(=O)Nc1nc(-c2cccnc2)cs1	.	.	.	30	.	.	.
Cn1c(=O)[nH]c(N)c(Br)c1=O	/	/	/	.	.	/	/
Cc1cc(C)c(C(=O)C(C)OC(=O)Cn2cnc3c2c(=O)n(C)c(=O)n3C)cc1C (stereo not drawn)	.	.	.	.	.	.	/
CN(CCC#N)C(=O)COC(=O)c1c2c(nc3ccccc13)/C(=C/c1ccco1)CC2	.	53	.	50	.	.	58
C=CCN(CC=C)C(=O)CN1C(=O)NC(Cc2c[nH]c3ccccc23)C1=O (stereo not drawn)	.	.	.	.	.	.	/
CS(=O)(=O)NCCNC(=O)c1cc(OCC(F)(F)F)ccc1OCC(F)(F)F	.	.	.	.	.	.	/
Cc1ccc(-c2csc(C3=C(O)CN(NC(=O)c4ccc([N+](=O)[O-])cc4)C3=N)n2)cc1	.	48	.	30	.	.	.
COc1ccc(C(=O)c2sc(Nc3cccc(OC)c3)c(C(=O)Nc3cccc(C)c3C)c2N)cc1	.	.	.	36	.	.	.
Cc1cc(Br)c2nc(-c3ccccc3)c(Cc3cccc(Cl)c3)n2c1	/	/	/	31	.	/	.
Cc1cc[n+](CC(=O)c2ccc(NC(=O)c3ccccc3)cc2)c2ccccc12	.	.	.	37	.	.	.
CCCc1cc2c(=O)c(-c3nc4ccccc4s3)c(COCC(=O)O)oc2cc1O	/	/	/	30	.	/	.
Cn1cncc1C#Cc1ccc(N2C(c3ccsc3)=Cc3ccc(F)cc3C2c2c[nH]c3ccccc23)cc1 (stereo not drawn)	/	/	/	39	.	/	.
N#C/C(=C\c1coc2ccccc2c1=O)C(N)=S	.	.	.	.	.	.	/
SMILES	PP5 primary	HCV core dimer	Fh CTSL1 inh	NadD block	Myeloid diff 2	PP1 counter	NadD inh conf
Cc1c(Br)c(C(N)=O)nn1C	.	.	.	.	.	.	/
Cc1ccc(S(=O)(=O)N(C(=O)c2ccncc2)c2ccc3oc4c(c3c2)CCCC4)cc1[N+](=O)[O-]	.	.	.	35	.	.	.
CCOc1ncccc1C(=O)Nc1ccc2c(c1)OCCCO2	/	/	/	.	.	/	/
COc1ccc(CN2C(=O)CN(S(C)(=O)=O)CC2(C)C(=O)Nc2ccc3c(c2)OCCO3)cc1OC (stereo not drawn)	/	/	/	/	.	/	/
COc1ccc(-c2[nH]ncc2CN2CCCCCCC2)c(OC)c1	.	.	.	30	.	.	.
Cc1cnc(C(=O)OCC(=O)c2ccccc2)cn1	.	.	.	.	.	.	/
O=C(Nc1nc(-c2cccc3ccccc23)cs1)c1ccc2c(c1)S(=O)(=O)c1ccccc1C2=O	.	.	.	.	.	.	/
O=C(/C=C/c1ccc([N+](=O)[O-])cc1)NCc1ccccn1	.	.	.	.	.	.	/
COc1ccc(-c2cccc(C3CC=CC4C3C(=O)N(Cc3ccccc3)C4c3ccc4ccccc4c3)c2)cc1 (stereo not drawn)	.	.	.	31	.	.	.
COc1ccc(-c2ccc3[nH]c4c(c3c2)CCN2C(=O)[C@@H]([C@H](C)O)[C@@H](N(C)C(=O)Nc3cc(Cl)cc(Cl)c3)C[C@@H]42)cc1	/	/	/	31	.	/	.
COc1cccc(NC(=O)COC(=O)C2C3CC4OC(=O)C2C4C3)c1 (stereo not drawn)	.	.	.	.	.	.	/
O=C(O)c1nn(Cc2ncc(-c3cccc(Cl)c3)o2)c(=O)c2ccccc12	.	.	.	34	.	.	.
O=C(CNC(=O)c1ccccc1F)OCC(=O)N1CCCc2ccccc21	.	.	.	.	.	.	/
CCCS(=O)(=O)NC(=O)C1(C)CCCN(C(=O)c2c(C)noc2C)C1 (stereo not drawn)	/	/	/	.	.	/	/
O=Cc1c(Sc2ccccc2)nc2ccccn2c1=O	.	.	.	.	.	.	/
Cc1nc(SCc2nc3cc(Cl)c(F)cc3[nH]2)c2oc3ccccc3c2n1	/	/	/	37	.	/	.
O=C(CN1C(=O)NC2(CCCC2)C1=O)Nc1cccc(Cl)c1Cl	.	.	.	.	.	.	/
CC(=O)N(/N=C1\Sc2ccccc2C1=O)c1ccccc1	/	/	/	.	.	/	/
Cc1cc(-n2cc(Br)c(=O)[nH]c2=O)nc(-c2ccccc2)n1	.	.	.	.	.	.	/
COc1ccc(OC)c(S(=O)(=O)CC(=O)c2cc3ccc(OC)cc3oc2=O)c1	.	62	.	36	.	.	.
O=C(Cn1cnc2sc(-c3ccccc3)cc2c1=O)NCCc1ccccc1	.	.	.	.	.	.	/
COc1ccc(/C=N/NC(=O)c2nc(-c3ccccc3)cc(-c3ccccc3)n2)cc1O	.	.	.	38	.	.	.
CCOc1ccccc1NC(=O)COC(=O)CC(C)(C)CC1=NS(=O)(=O)c2ccccc2N1	.	.	.	.	.	.	/
CN(C)S(=O)(=O)c1ccc2c(c1)C(=O)c1cc(S(=O)(=O)N(C)C)ccc1CC2	.	/	/	.	.	.	/
